# H69AR inhibit – proliferation blockers of H69AR lung cancer cells, primary screen, cell-based, human, 86K library; H69AR lung tumor viability, ATP luminescence, 72 h; active compounds read low; viability, % at 10 µM; actives 6% (n = 85,000);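 active = viability at or below 40%; inactive = viability above 40%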;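 note: multidrug resistant small cell line overexpressing MRP-1 efflux transporter; 100% = mean luminescence of untreated control wells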
# Lung fibro prol – antiproliferative effect on LL 47 fibroblasts – human, LL 47 cells, CellTiter-Glo luminescence, primary screen; AID 719, 2007; LL 47 human lung fibroblast viability, ATP luminescence; active compounds read low; viability, % at 10 µM; actives 1.1% (n = 85,000);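 active = viability at or below 50% in the single dose screen; inactive = viability above 50%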;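 note: compound exposure lasted 72 h before the ATP readout; 100% = median luminescence of untreated cell-only wells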
#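 Benchmarks: Cell-only wells, no compound | Test system: LL 47 human lung fibroblasts, passage 12 or lower | Input: 1,150 cells/well | Measured by: CellTiter-Glo luminescence measuring cellular ATP | Medium: IMEM, 15% FBS supplement | Schedule: Overnight attachment after seeding, then 72 h compound exposure at 37 °C | Doses: Compound addition at 0.1% DMSO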
# HCT116 bCat-KO – primary screen for growth suppressors in beta-catenin knockout HCT116 cells (colon tumor, human); viability, % at 10 µM; AID 818, 2007; HCT116 beta-catenin knockout viability, CellTiter-Glo, 60 h; active compounds read low; actives 1.5% (n = 140,000);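 active = viability at or under a set limit, the compound median less 4 SD, cut at about 6% in these data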;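 note: 0% = Hyamine 1622 control at 20 µM and 100% = untreated cell control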
# HUVEC inhibit – inhibitors of HUVEC proliferation, primary screen, cell-based, 384-well | actives 1.1% (n = 86,000) | CellTiter-Glo luminescence, 72 h; active compounds read low | viability, % at 10 µM (by protocol);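 active = viability at or below 30%; inactive = viability above 30%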;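 note: 100% = median luminescence of DMSO-only cell control wells on each plate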
# HCT116 PTEN-null – growth suppression of PTEN-null HCT116, primary screen, cell-based, CellTiter-Glo | actives 1.2% (n = 140,000) | HCT116 PTEN-null viability, 60 h; active compounds read low | viability, % at 10 µM;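 active = viability at or below a set limit, 4 SD under the median of all tested compounds, cut at about 3.7% in these data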;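 note: PTEN knockout HCT116 line with beta catenin targeted HCT116 as companion control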
# Numbers without * were called inactive; . = not tested or not shown. This excerpt belongs to a sample that is enriched for hits.
SMILES,H69AR inhibit,Lung fibro prol,HCT116 bCat-KO,HUVEC inhibit,HCT116 PTEN-null
COc1cccc(N(C(=O)c2ccco2)c2nc(-c3sc(NC(=O)c4ccco4)nc3C)cs2)c1,.,.,3.8*,.,6
O=C(Nc1ccc(F)cc1)c1ccccc1,112,110,98,101,.
Cc1ccc(C2=NN(C(=O)CCl)C(c3cccs3)C2)o1 (stereo not drawn),.,.,3.6*,.,2.1*
CC(C)(C)c1ccc(C2(C)NC(=O)N(CC(=O)c3ccc[nH]3)C2=O)cc1 (stereo not drawn),27*,90,76,87,69
O=C(c1ccc(S(=O)(=O)c2ccccc2Cl)c([N+](=O)[O-])c1)N1CCCCCC1,.,.,20,.,25
CCOc1c(Br)cc(CNCc2cccs2)cc1OC,.,.,92,.,91
Cc1sc(NC(=O)c2ccc(Cl)s2)c(C(N)=O)c1C,11*,88,104,60,92
Cc1cc(NC(=O)CSc2nc3ccc(Cl)cc3[nH]2)no1,94,97,99,80,86
CC(C)(C)C(=O)/C(C#N)=c1\s/c(=C\c2ccncc2)c(=O)n1CCCN1CCOCC1,74,.,.,1.8*,.
O=C(CNC(=O)c1ccc(Cl)cc1)NCC(F)(F)F,.,.,92,.,102
O=C1CN(C(=O)c2cc(Br)c(Br)s2)c2ccccc2N1,16*,79,33,42,31
Cc1ccc(N(Cc2ccc(C(=O)NN=C3CCN(C)CC3)cc2)S(C)(=O)=O)cc1C,.,.,101,.,99
CCOc1nc(-c2ccccc2)ccc1-c1noc(-c2ccc(OC)c(OC)c2)n1,32*,99,.,71,.
CC(C)CN=C(NS(=O)(=O)c1ccccc1)C(Cl)(Cl)Cl,.,.,4.7*,.,4
COc1ccc2c(c1)CCN=C2Cc1ccc(OC)c(OC)c1,.,.,55,.,60
O=C(CS(=O)c1ccc(C(F)(F)F)cc1[N+](=O)[O-])Oc1ccccc1 (stereo not drawn),3.1*,44*,90,25*,84
CS(=O)(=O)N1CC(C(=O)NC2CC2)Oc2ccc(Cl)cc21 (stereo not drawn),.,.,99,.,90
COc1cc(NC(=O)c2cc3c(C)nc4ccccc4c3o2)cc(OC)c1OC,35*,88,75,52,62
CCOc1ccc(-n2nc(C(=O)N3CCOCC3)c3ccccc3c2=O)cc1,89,102,.,103,.
COc1ccc(-n2nnnc2-c2ccccc2)cc1,20*,60,14,58,16
Cc1ccc(C(=O)N/N=C\c2ccc([N+](=O)[O-])s2)cn1,.,.,2.4*,.,2.6*
COc1ccc(Nc2cc(C)nc3nc(C)nn23)cc1Cl,72,106,76,104,95
CCOC(=O)Cc1c(C)nc2c(-c3ccc(Cl)cc3)c[nH]n2c1=O,23*,.,62,57,55
COc1ccc(/C=C/C(=O)O)cc1OC,.,.,94,.,103
CCOC(=O)c1oc2ccc(S(=O)(=O)n3nc(-c4ccccc4)cc3N)cc2c1C,86,92,50,100,42
SMILES,H69AR inhibit,Lung fibro prol,HCT116 bCat-KO,HUVEC inhibit,HCT116 PTEN-null
COc1cc(C(C[N+](=O)[O-])c2c(-c3ccccc3)cc3ccccn23)cc(OC)c1OC (stereo not drawn),11*,34*,56,64,35
COc1ccc(NC(=O)c2oc3ccccc3c2NC(=O)COc2ccccc2OC)c(OC)c1,19*,71,25,7.2*,45
COc1cc(-c2noc(CCCC(=O)NCc3ccccc3)n2)cc(OC)c1OC,66,98,88,90,88
CCc1nc(N2CCN(Cc3ccc4c(c3)OCO4)CC2)c2oc3ccccc3c2n1,.,.,22,.,30
O=C1NN(c2ccc(Cl)c(Cl)c2)C(=O)/C1=C/c1cccc(OC(=O)c2cccs2)c1,5.4*,93,100,51,105
O=C(O)c1ccc2c(c1)C(=O)N(c1ncccn1)C2=O,.,.,97,.,101

# Screening data deposited in PubChem BioAssay by SRMLSC.
